Several values for one entry are separate records, joined by “and”; a condition that tells them apart may be missing. Identical values can stand only once.

Experiment [1] relates to Rattus norvegicus. In words: Compound was tested in vivo for antiinflammatory activity against chronic adjuvant arthritic rat by prophylactic inhibition 1 degree paw after peroral administration of 25 mg/kg of dose. It counts as functional. As to conditions: route oral.
The subject of experiment [2] is Rattus norvegicus. In words: Compound was tested in vivo for antiinflammatory activity against chronic adjuvant arthritic rat by prophylactic inhibition 2 degree paw after peroral administration of 25 mg/kg of dose. It counts as functional. The following applies: route oral.
Experiment [3] relates to Rattus norvegicus. In words: Compound was tested in vivo for antiinflammatory activity against chronic adjuvant arthritic rat by prophylactic inhibition 1 degree paw after peroral administration of 36 mg/kg of dose. As to conditions: po.
The test system of experiment [4] is Rattus norvegicus. In words: Compound was tested in vivo for antiinflammatory activity against chronic adjuvant arthritic rat by prophylactic inhibition 2 degree paw after peroral administration of 18 mg/kg of dose. As to conditions: po.
The subject of experiment [5] is Rattus norvegicus. In words: Compound was tested in vivo for antiinflammatory activity against chronic adjuvant arthritic rat by prophylactic inhibition 2 degree paw after peroral administration of 36 mg/kg of dose. As to conditions: po.
Experiment [6] has as its system Rattus norvegicus. In words: Tested in vivo for antiinflammatory activity against chronic adjuvant arthritic rat by prophylactic inhibition 2 degree paw after peroral administration of 9 mg/kg of dose. It counts as functional. The following applies: route oral. In a few lines:
(§1)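 Prophylactic regimen, rats. Adjuvant is heat-killed Mycobacterium tuberculosis ground to a fine powder in paraffin oil (6 mg/mL); 0.1 mL is injected into the left hind paw. Oral drug is given 1 h before adjuvant challenge, then for 21 consecutive days; controls receive methyl cellulose. Left (1°) and right (2°) hind paw volumes are measured by plethysmograph.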

In experiment [7] the test system is Rattus norvegicus. In words: In vivo antiinflammatory activity against rats by RPAR(reverse passive Arthus reaction) synovitis method. Set-up: concentration or dose not given beside the values. It counts as functional. In a few lines: (§2)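 Lewis rats, oral drug or placebo 1 h before iv BSA (2.28 mg in saline), then intraarticular rabbit anti-BSA (0.54 mg) into one knee and saline into the other, under light anesthesia. Second oral dose at 3 h; the total of both doses is the calculated dose. About 17 h after induction, subpatellar tissue with synovium is excised and weighed. Response is antibody-minus-saline knee weight, tested by analysis of variance.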

In experiment [8] the test system is Rattus norvegicus. In words: Compound was tested in vivo against chronic adjuvant arthritic rat by prophylactic inhibition 2 degree paw. Relative potency with respect to (8-Benzyl-5-hydroxy-1,3-dimethyl-6-propyl-1H,8H-1,3,4b,8,9-pentaaza-fluorene-2,4,7-trione). The class given is functional.
Experiment [9] has as its system Rattus norvegicus. In words: Tested in vivo for antiinflammatory activity against chronic adjuvant arthritic rat by prophylactic inhibition 1 degree paw after peroral administration of 9 mg/kg of dose. The following applies: route oral. It counts as functional. A digest of the protocol:
as §1

Experiment [10] has as its system Rattus norvegicus. In words: Compound was tested in vivo for antiinflammatory activity against rats by RPAR(reverse passive Arthus reaction) synovitis method ata dose of 50 mg/kg, po. It counts as functional. In a few lines: as §2
For experiment [11], the target named is T1, Polyunsaturated fatty acid 5-lipoxygenase (Rattus norvegicus) (UniProt P12527).
T1 sequence (whole entry): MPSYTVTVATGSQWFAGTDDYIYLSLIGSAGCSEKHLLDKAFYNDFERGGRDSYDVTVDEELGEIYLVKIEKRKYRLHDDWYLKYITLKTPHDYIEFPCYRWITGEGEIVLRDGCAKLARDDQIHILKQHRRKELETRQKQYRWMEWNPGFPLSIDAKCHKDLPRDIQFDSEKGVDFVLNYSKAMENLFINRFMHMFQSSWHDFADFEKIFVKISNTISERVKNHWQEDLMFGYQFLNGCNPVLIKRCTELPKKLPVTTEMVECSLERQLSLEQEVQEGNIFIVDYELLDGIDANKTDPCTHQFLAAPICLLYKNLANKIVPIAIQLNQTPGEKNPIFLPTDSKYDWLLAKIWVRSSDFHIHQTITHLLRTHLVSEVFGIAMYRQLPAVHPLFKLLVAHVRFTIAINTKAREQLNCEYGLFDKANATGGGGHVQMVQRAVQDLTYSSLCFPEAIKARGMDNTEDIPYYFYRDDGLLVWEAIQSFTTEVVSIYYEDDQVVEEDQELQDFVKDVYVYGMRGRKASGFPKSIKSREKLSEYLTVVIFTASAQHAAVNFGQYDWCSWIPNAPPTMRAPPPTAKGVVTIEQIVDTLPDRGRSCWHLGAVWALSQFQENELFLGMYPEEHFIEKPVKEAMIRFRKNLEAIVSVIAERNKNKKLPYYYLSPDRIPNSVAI
In words: In vitro inhibitory activity against Lipoxygenase in rat neutrophils at a dose of 50 uM. In a few lines: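 Neutrophils come from the 4 h pleural exudate of male Wistar-Lewis rats given iv BSA plus intrapleural rabbit anti-BSA IgG. Cells are washed, red cells lysed with NH4Cl, and resuspended at about 5×10^6 cells/0.1 mL in Tris pH 7.4 with NaCl and 1 mM CaCl2. Cells are preincubated with compound 4 min at room temperature.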

Experiment [12] relates to Rattus norvegicus. In words: Compound was tested in vivo for antiinflammatory activity against chronic adjuvant arthritic rat by prophylactic inhibition 2 degree paw after peroral administration of 36 mg/kg of dose. The class given is functional. As to conditions: route oral.
Experiment [13] relates to Rattus norvegicus. In words: Compound was tested in vivo for antiinflammatory activity against chronic adjuvant arthritic rat by prophylactic inhibition 1 degree paw after peroral administration of 36 mg/kg of dose. It counts as functional. The following applies: route oral.
The target of experiment [14] is Cyclooxygenase (Rattus norvegicus) (UniProt P35355+Q63921). In words: In vitro inhibitory activity against Prostaglandin G/H synthase in rat neutrophils at a dose of 50 uM.
The species entered for experiment [15] is Rattus norvegicus. In words: compound was tested for antiinflammatory activity by immune response to collagen II antigen in rats, antibody titer was determined by passive hemagglutinination. It counts as functional, organism-based. In a few lines: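 Rats immunized with bovine type II collagen in incomplete Freund's adjuvant, with drug given alongside. Antibody titer to collagen II measured by passive hemagglutination; p ≤ 0.05 by Student's t-test.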

Experiment [16] is filed under the species Rattus norvegicus. In words: Delayed Type hypersensitivity (DTH) is measured by increase in ear thickness 24 hours after antigen injection into pinna. It counts as functional.
The species entered for experiment [17] is Rattus norvegicus. In words: compound was tested for antiinflammatory activity against collagen II arthritis in rats,. It counts as functional. In a few lines:
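Arthritis induced in rats by injection of bovine articular cartilage type II collagen (dissolved in 0.01 M AcOH, dialysed against saline) mixed 1:1 with incomplete Freund's adjuvant. Paw inflammation checked weekly for 7 weeks. Inhibition = [Δpaw vol(collagen) − Δpaw vol(collagen + drug)]/[Δpaw vol(collagen) − Δpaw vol(ICFA control)] × 100. Bone damage scored by lateral-projection radiography; p ≤ 0.05 by Student's t-test.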

In experiment [18] the test system is Rattus norvegicus. In words: compound was tested in vivo for antiinflammatory activity against rats by RPAR(reverse passive Arthus reaction) synovitis method.
The subject of experiment [19] is Rattus norvegicus. In words: Compound was tested in vivo for antiinflammatory activity against chronic adjuvant arthritic rat by therapeutic inhibition 2 degree paw after peroral administration of 1 mg/kg of dose. As to conditions: route oral. The class given is functional.
The test system of experiment [20] is Rattus norvegicus. In words: Compound was tested in vivo for antiinflammatory activity against chronic adjuvant arthritic rat by therapeutic inhibition 2 degree paw after peroral administration of 0.3 mg/kg of dose. As to conditions: po, read-out: Inhibition.
In experiment [21] the test system is Rattus norvegicus. In words: Compound was tested in vivo for antiinflammatory activity against chronic adjuvant arthritic rat by therapeutic inhibition 2 degree paw after peroral administration of 3 mg/kg of dose. The following applies: po, read-out: Inhibition.
Experiment [22] concerns Rattus norvegicus. In words: Compound was tested in vivo for antiinflammatory activity against chronic adjuvant arthritic rat by prophylactic inhibition 2 degree paw after peroral administration of 1 mg/kg of dose. As to conditions: po, read-out: Inhibition.
The species named for experiment [23] is Rattus norvegicus. In words: animal or person. The following applies: po, read-out: Inhibition.
Experiment [24] relates to Rattus norvegicus. In words: Compound was tested in vivo for antiinflammatory activity against chronic adjuvant arthritic rat by therapeutic inhibition 2 degree paw after peroral administration of 5 mg/kg of dose. As to conditions: po, read-out: Inhibition.
Experiment [25] relates to Rattus norvegicus. In words: Antiinflammatory activity against collagen II arthritis in rats, activity % inhibition in noninjected paw edema. It counts as functional. Set-up: concentration or dose not given beside the values. In a few lines:
(§3)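 Rats immunised with bovine articular-cartilage type II collagen (dissolved in 0.01 M AcOH for 24 h at 4 °C, dialysed against saline) mixed in equal volume with incomplete Freund's adjuvant. Paws were examined weekly for 7 weeks. An animal counted as arthritic at Δ paw volume ≥8.0 (injected paw) or ≥4.0 (noninjected paw). Bone lesions were scored on lateral-projection foot radiographs. 16 rats/group.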

Experiment [26] is filed under the species Rattus norvegicus. In words: Compound was tested for antiinflammatory activity against collagen II arthritis in rats,. It counts as functional. A digest of the protocol: as §3
In experiment [27] the test system is Rattus norvegicus. In words: Antiinflammatory activity against collagen II arthritis in rats, activity% inhibition in injected paw edema. The class given is functional. Set-up: concentration or dose not given beside the values. In a few lines:
as §3

For experiment [28], the species on record is Rattus norvegicus. In words: Compound was tested for antiinflammatory activity by immune response to collagen II antigen in rats, antibody titer was determined by passive hemagglutinination. It counts as functional. A digest of the protocol:
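In rats with bovine type II collagen/incomplete Freund's adjuvant arthritis, the antibody response to collagen II was titred by passive hemagglutination. The delayed-type hypersensitivity component, ear thickness 24 h after intrapinna antigen, was read at day 21.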

For `CSc1ccc(Cn2c(O)c(CC=C(C)C)c(=O)n3c4c(=O)n(C)c(=O)n(C)c4nc23)cc1`, the inhibition in vivo at 25 mg/kg was found to be 0% with Rattus norvegicus [1] and 63% in the experiment with Rattus norvegicus [2].
Take `CCCCc1c(O)n(Cc2ccc(F)cc2)c2nc3c(c(=O)n(C)c(=O)n3C)n2c1=O`: the inhibition in vivo at 36 mg/kg with Rattus norvegicus [3] and with Rattus norvegicus [5] was 74% in each case. Also, in the experiment with Rattus norvegicus [4], the inhibition in vivo at 18 mg/kg turned out to be 70%. The results for the inhibition in vivo at 9 mg/kg with Rattus norvegicus [6] and in the experiment with Rattus norvegicus [9] were 59% and 28%, respectively. Further, the Inhibition in the experiment with Rattus norvegicus [7] came out at 27%. In the experiment on Rattus norvegicus [8], the Relative potency was found to be 3.8.
In the experiment with Rattus norvegicus [10], `Cc1c(O)n(Cc2cccc(F)c2)c2nc3c(c(=O)n(C)c(=O)n3C)n2c1=O` came in with an inhibition in vivo at 50 mg/kg of 0%.
For `Cn1c(=O)c2c(nc3n(Cc4ccccc4)c(O)c(CC=C4CCCCC4)c(=O)n23)n(C)c1=O`, the inhibition in [11] was 10% and 9%; in [14], 0%. Moreover, the results for the inhibition in vivo at 36 mg/kg in the experiment with Rattus norvegicus [12] and in the experiment on Rattus norvegicus [13] were 39% and 6%, respectively. The Inhibition with Rattus norvegicus [7] was found to be 7%.
In the case of `C#CCc1c(O)n(Cc2ccc(F)cc2)c2nc3c(c(=O)n(C)c(=O)n3C)n2c1=O`, the inhibition in experiment [11] is 8% and 5%; in [14] it was 3%. The inhibition in vivo at 25 mg/kg with Rattus norvegicus [1] came out at 10%; in the experiment on Rattus norvegicus [2] it was 19%. The compound also had an Inhibition in the experiment with Rattus norvegicus [7] of 24%.
As for AURANOFIN, in the experiment listed under Rattus norvegicus [15], the Antibody titer is 12.9 log-2. This compound registered a DTH in the experiment filed under Rattus norvegicus [16] of 0.0445 mM. Also, the Positive in the experiment filed under Rattus norvegicus [17] was 43.7% and 43.8%.
For the compound `COc1ccc2cc([C@H](C)C(=O)O)ccc2c1` [NAPROXEN], the 50% effect level in the experiment on Rattus norvegicus [18] (ED50) was put at a dose of 24.4 mg/kg. Moreover, the results for the inhibition in vivo at 1 mg/kg in the experiment on Rattus norvegicus [19] and in the experiment on Rattus norvegicus [22] were 50% and 14%, respectively. In addition, in the experiment on Rattus norvegicus [20], the inhibition in vivo at 0.3 mg/kg was found to be 27%. Moreover, in the experiment on Rattus norvegicus [21], the inhibition in vivo at 3 mg/kg is 70%. The inhibition in vivo at 25 mg/kg in the experiment filed under Rattus norvegicus [23] came to 58%. Besides, in the experiment on Rattus norvegicus [24], the inhibition in vivo at 5 mg/kg came to 44%.
On to `CC(C)(S)[C@@H](N)C(=O)O` [PENICILLAMINE], for which the results for the Inhibition with Rattus norvegicus [25] and in the experiment with Rattus norvegicus [27] were 42.6% and 36%, respectively. Moreover, the Positive in the experiment listed under Rattus norvegicus [26] worked out at 31.5%; in the experiment filed under Rattus norvegicus [17] it was 31.3%. The compound further had a DTH in the experiment filed under Rattus norvegicus [16] of 0.0538 mm. The compound further had an Antibody titer in the experiment listed under Rattus norvegicus [28] of 10.7.

Source of the values: ChEMBL document CHEMBL1123282, “Antiinflammatory activity of substituted 6-hydroxypyrimido[2,1-f]purine-2,4,8(1H,3H,9H)-triones. Atypical nonsteroidal antiinflammatory agents” (J Med Chem, 1986).
